Some results are limits rather than exact numbers.

System in the first assay: not listed separately
The assay can be described thus: The compound was evaluated for its inhibitory effect of dual specificity phosphatases of VHR. The gist of the method: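 Bacterially expressed GST-VHR fusion protein with 1 mM p-nitrophenyl phosphate in 25 mM MOPS pH 6.5, 5 mM EDTA, 1 mM dithiothreitol. Compound was present at various concentrations from 30 nM during 30 min at 37 °C. NaOH was then added and absorbance read at 405 nm. IC50 was derived by nonlinear regression.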
Usually IC50 stands for the point on the concentration scale where inhibition reaches its midpoint. Low values mean inhibition by little substance, high ones a need for much substance. As for `CSc1ccnc(C[S+]([O-])c2nc3cc(OC(C)C)ccc3[nH]2)c1` (configuration not stated), the IC50 stood at 50.2 µM.
The same measure, in the same setting: to VANADATE belongs 106 µM.

A further assay deals with T1, Receptor-type tyrosine-protein phosphatase C (Homo sapiens, UniProt P08575).
T1 sequence (P08575 whole entry): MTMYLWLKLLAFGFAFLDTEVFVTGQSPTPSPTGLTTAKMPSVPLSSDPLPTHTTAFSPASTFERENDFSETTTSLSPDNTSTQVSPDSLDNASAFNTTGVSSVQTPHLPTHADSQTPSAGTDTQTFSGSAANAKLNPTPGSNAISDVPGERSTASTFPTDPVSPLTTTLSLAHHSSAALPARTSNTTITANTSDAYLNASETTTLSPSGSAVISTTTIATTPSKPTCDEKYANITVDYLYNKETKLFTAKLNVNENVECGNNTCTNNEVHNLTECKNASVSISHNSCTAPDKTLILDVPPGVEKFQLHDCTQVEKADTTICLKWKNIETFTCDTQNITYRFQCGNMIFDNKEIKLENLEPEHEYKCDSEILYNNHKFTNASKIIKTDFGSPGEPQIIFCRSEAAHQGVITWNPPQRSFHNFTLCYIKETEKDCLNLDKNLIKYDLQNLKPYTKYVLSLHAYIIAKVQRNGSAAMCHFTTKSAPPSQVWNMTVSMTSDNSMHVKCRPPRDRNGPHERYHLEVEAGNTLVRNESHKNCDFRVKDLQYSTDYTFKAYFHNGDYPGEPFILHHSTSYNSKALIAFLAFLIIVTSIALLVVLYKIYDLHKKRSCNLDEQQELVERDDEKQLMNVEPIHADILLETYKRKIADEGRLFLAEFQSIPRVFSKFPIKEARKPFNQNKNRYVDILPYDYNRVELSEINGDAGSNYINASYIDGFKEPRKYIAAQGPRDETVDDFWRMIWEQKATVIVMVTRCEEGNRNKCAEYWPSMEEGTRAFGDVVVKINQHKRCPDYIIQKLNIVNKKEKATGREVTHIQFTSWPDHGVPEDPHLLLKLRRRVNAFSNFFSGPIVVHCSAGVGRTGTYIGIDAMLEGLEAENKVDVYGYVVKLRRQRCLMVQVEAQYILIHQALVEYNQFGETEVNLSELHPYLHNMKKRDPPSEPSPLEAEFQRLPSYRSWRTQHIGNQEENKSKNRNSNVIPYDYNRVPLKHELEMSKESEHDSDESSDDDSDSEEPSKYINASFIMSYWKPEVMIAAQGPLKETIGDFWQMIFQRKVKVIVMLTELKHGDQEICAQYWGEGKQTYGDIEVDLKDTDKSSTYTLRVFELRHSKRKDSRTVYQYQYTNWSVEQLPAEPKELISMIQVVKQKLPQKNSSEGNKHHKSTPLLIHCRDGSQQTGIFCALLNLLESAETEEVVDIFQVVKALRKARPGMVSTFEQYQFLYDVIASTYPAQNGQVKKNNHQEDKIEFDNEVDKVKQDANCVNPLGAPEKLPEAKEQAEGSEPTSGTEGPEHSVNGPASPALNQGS
The experiment in a line: The compound was evaluated for its inhibitory activity towards Protein tyrosine phosphatase of CD45. In short, it runs like this:
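Commercial enzyme with 1 mM p-nitrophenyl phosphate in 25 mM MOPS pH 6.5, 5 mM EDTA, 1 mM dithiothreitol. Compound was tested at various concentrations from 30 nM, with a 30 min incubation at 37 °C. The reaction was stopped with 1 N NaOH and read at 405 nm. IC50 was obtained by nonlinear regression curve fitting.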
As to `Cc1ccnc(C[S+]([O-])c2nc3ccc(OC(C)C)cc3[nH]2)c1` (configuration not stated), it took 380 µM to reach half-maximal inhibition (IC50).
Molecule `CSc1ccnc(C[S+]([O-])c2nc3cc(OC(C)C)ccc3[nH]2)c1` (configuration not stated) gave an IC50 of 0.28 µM.
The same measure, in the same setting: to `CSc1ccnc(C[S+]([O-])c2nc3ccc(OC4CCCCC4)cc3[nH]2)c1` (configuration not stated) belongs 80.5 µM.
The same measure, in the same setting: under `CC(C)Oc1ccc2[nH]c([S+]([O-])Cc3ccccn3)nc2c1` (configuration not stated) stands 120 µM; under `CSc1ccnc(CSc2nc3ccc(OC(C)C)cc3[nH]2)c1`, > 1000 µM.

For the origin of these results see ChEMBL document CHEMBL1132831, “Synthesis and characterization of a potent and selective protein tyrosine phosphatase inhibitor, 2” (Bioorg Med Chem Lett, 2000).
